Laboratory results: ChEMBL document CHEMBL4808162, “Constraining the Side Chain of C-Terminal Amino Acids in Apelin-13 Greatly Increases Affinity, Modulates Signaling, and Improves the Pharmacokinetic Profile” (J Med Chem, 2021)
Calls of active or inactive are those of the source. No cut-off for these calls is given here.

Experiments:
[1] = target: T1, Apelin receptor (Homo sapiens, UniProt P35414); test: Agonist activity at human APJ receptor expressed in HEK293T cells co-expressing Galphai1 RlucII assessed as dissociation of Galphai1 from Gbetta/gamma subunit measured using coelenterazine luciferase substrate incubated for 5 mins by BRET assay; type: functional, cell-based, HEK293
T1 sequence (P35414 whole entry): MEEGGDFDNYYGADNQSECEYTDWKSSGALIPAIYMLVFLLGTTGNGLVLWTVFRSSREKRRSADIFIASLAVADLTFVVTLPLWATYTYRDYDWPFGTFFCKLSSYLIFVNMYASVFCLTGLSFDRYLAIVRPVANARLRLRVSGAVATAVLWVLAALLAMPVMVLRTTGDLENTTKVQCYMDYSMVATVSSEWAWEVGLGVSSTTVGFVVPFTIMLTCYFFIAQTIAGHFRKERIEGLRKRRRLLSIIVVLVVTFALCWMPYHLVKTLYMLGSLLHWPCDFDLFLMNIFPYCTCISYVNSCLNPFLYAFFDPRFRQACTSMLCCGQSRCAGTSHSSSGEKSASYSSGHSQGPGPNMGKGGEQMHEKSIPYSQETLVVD

[2] = target: T1, Apelin receptor; test: Agonist activity at human APJ receptor expressed in HEK293T cells co-expressing PDZ-Rho-Gef-RLucll and rGFP-CAAX assessed as induction of recruitment of Galpha12 to cell membrane using coelenterazine luciferase substrate incubated for 5 mins by BRET assay; type: functional, cell-based, HEK293
[3] = target: T1, Apelin receptor; test: Agonist activity at human APJ receptor expressed in HEK293 cells co-expressing Rlucll-beta-arrestin2 assessed as induction of beta-arrestin2 recruitment to receptor incubated for 30 mins by BRET assay; type: functional, cell-based
[4] = Stability in Sprague-Dawley rat plasma assessed as half life measured up to 24 hrs by UPLC-MS analysis; type: ADME, cell-free
Method in brief: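 Peptide (6 μL of 1 mM aqueous solution) incubated with 27 μL male Sprague-Dawley rat plasma at 37 °C. Time points 0, 1, 2, 4, 7, 24 h, or 0–120 min for labile peptides. Reaction quenched with acetonitrile-ethanol containing N,N-dimethylbenzamide internal standard, filtered, then UPLC-MS. t1/2 from one-phase exponential decay; at least three experiments.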

[5] = system: Rattus norvegicus; test: Hypotensive effect in Sprague-Dawley rat assessed as drop in mean arterial blood pressure at 19.6 nmol/kg, iv bolus injection measured after 1 min; type: functional
Method in brief: (§1)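 Male Sprague-Dawley rats (250−300 g) under ketamine/xylazine (87/13 mg/kg i.m.) on a thermostatic pad. Mean arterial pressure recorded through a right carotid catheter. Saline vehicle bolus given, then 5 min later the peptide i.v. at 19.6 nmol/kg (n = 5) or 65 nmol/kg.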

[6] = target: T2, Apelin receptor (Homo sapiens) (UniProt P35414); test: Agonist activity at human APJ receptor expressed in HEK293T cells co-expressing PDZ-Rho-Gef-RLucll and rGFP-CAAX assessed as induction of recruitment of Galpha12 to cell membrane using coelenterazine luciferase substrate incubated for 5 mins by BRET assay relative to control; type: functional, cell-based; details: HEK293, filed as partial agonist
T2 sequence (whole entry): T1 sequence (P35414 whole entry)
Method in brief: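 HEK293T cells (35 000/well) transiently transfected with PEI 48 h before assay, carrying hAPJ, Gα12, Gβ1, Gγ1 and the ebBRET pair PDZ-RhoGEF-RLucII / rGFP-CAAX. Ligand stimulation for 5 min. Curves fitted as normalized variable-slope dose-response with Hill slope shared; eight experiments, each singly.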

[7] = target: T1, Apelin receptor; test: Displacement of [125I] [NIe75,Tyr77]Pyr-apelin-13 from YFP-tagged human APJ receptor expressed in HEK293 cells incubated for 1 hr by gamma counting analysis; type: cell-based
[8] = system: Rattus norvegicus; test: Effect on mean arterial blood pressure in Sprague-Dawley rat at 65 nmol/kg, iv bolus injection measured after 1 min; type: functional, organism-based; method in brief: as §1
[9] = target: T2, Apelin receptor (Homo sapiens); test: Agonist activity at human APJ receptor expressed in HEK293 cells co-expressing Rlucll-beta-arrestin2 assessed as induction of beta-arrestin2 recruitment to receptor incubated for 30 mins by BRET assay relative to control; type: functional, cell-based
Method in brief: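 HEK293 cells transiently transfected with PEI, carrying hAPJ-GFP10 and RlucII-β-arrestin2. Cells replated at 50 000/well after 24 h, washed, and placed in HBSS. Ligand given at 10⁻⁵ to 10⁻¹¹ M for 30 min at room temperature. 5 μM coelenterazine 400A added, BRET² ratio GFP10/RlucII read. EC50 from dose-response fit; three experiments, each in triplicate.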

Row | SMILES | EC50 [1] [nM] | EC50 [2] [nM] | EC50 [3] [nM] | half-life [4] [min] | Activity [5] [mmHg] | Emax [6] [%] | Ki [7] [nM] | Activity [8] | Emax [9] [%]
1 | CCCC[C@H](NC(=O)[C@@H]1CCCN1C(=O)CNC(=O)[C@H](CCCCN)NC(=O)[C@H](Cc1cnc[nH]1)NC(=O)[C@H](CO)NC(=O)[C@H](CC(C)C)NC(=O)[C@H](CCCNC(=N)N)NC(=O)[C@@H]1CCCN1C(=O)[C@H](CCCNC(=N)N)NC(=O)[C@@H]1CCC(=O)N1)C(=O)N1CCC[C@H]1C(=O)N[C@](C)(Cc1ccc(OCc2ccccc2)cc1)C(=O)O | 2.7 | 4.4 | 30 | 54 | 30 | 46 | – | – | –
2 | CCCC[C@H](NC(=O)[C@@H]1CCCN1C(=O)CNC(=O)[C@H](CCCCN)NC(=O)[C@H](Cc1cnc[nH]1)NC(=O)[C@H](CO)NC(=O)[C@H](CC(C)C)NC(=O)[C@H](CCCNC(=N)N)NC(=O)[C@@H]1CCCN1C(=O)[C@H](CCCNC(=N)N)NC(=O)[C@@H]1CCC(=O)N1)C(=O)N1CCC[C@H]1C(=O)N[C@H](Cc1cc(C2CCCC2)c(OCc2ccccc2)c(C2CCCC2)c1)C(=O)O | 22 | 141 | 367 | – | – | – | 13 | inactive | 53
